Laboratory results as given in ChEMBL document CHEMBL1671711, “Serum and cerebrospinal fluid levels of colistin in pediatric patients” (Antimicrob Agents Chemother, 2010).

Columns and labels:
Format in all cases: ADME, organism-based
Design in all cases: route intravenous
Serum [1] = assay: Drug level in pediatric patient serum with gram-negative bacterial infection assessed as Colistin level at 4.8 mg/kg/day, iv administered every 8 hrs for 7 days measured after 30 mins by LS/MS/MS analysis; settings: human, in vivo, 0.5 h
Method in brief: (§1)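 Blood was drawn 30 min after the end of the 20-min IV CMS infusion, given every 8 h. Serum was separated by centrifugation, stored at −80°C, and assayed by LC-MS-MS for colistin A plus B (interday CV <4.4%, accuracy within ±1.9%). Values are means of two sampling days; course 1 was sampled once.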

[2] = Drug level in pediatric patient cerebrospinal fluid with gram-negative bacterial infection assessed as Colistin level at 16 mg/kg/day, iv administered every 8 hrs for 51 days measured after 30 mins by LS/MS/MS analysis; settings: human, in vivo, 0.5 h
Method in brief: (§2)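 Children (1 month to 14 years) received CMS in 30 to 50 ml normal saline by 20-min IV infusion every 8 h. CSF was taken from EVD systems alongside blood, after the end of infusion, and stored at −80°C. It was diluted 1:1 with serum, protein-precipitated, and analysed by LC-MS-MS for colistin A plus B against standards in pH 7.4 phosphate-buffered artificial-CSF Ringer with serum. Values are means of two days; course 1 was sampled once.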

Serum [3] = assay: Drug level in pediatric patient serum with gram-negative bacterial infection at 4.8 mg/kg/day, iv administered every 8 hrs for 7 days measured after 30 mins by LS/MS/MS analysis; settings: human, in vivo, 0.5 h
Method in brief: (§3)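 Serum was taken 30 min after the end of the 20-min IV CMS infusion (every 8 h) and stored at −80°C. It underwent acid hydrolysis with 1 M H2SO4 for 15–20 min, neutralisation with 1 M NaOH, and precipitation with acetonitrile containing 0.1% TFA. LC-MS-MS colistin before hydrolysis was subtracted from colistin after hydrolysis to give CMS. Values are means of two days.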

Serum [4] = assay: Drug level in pediatric patient serum with gram-negative bacterial infection at 10.4 mg/kg/day, iv administered every 8 hrs for 46 days measured after 30 mins by LS/MS/MS analysis; settings: human, in vivo, 0.5 h; method in brief: as §3
[5] = Ratio of drug level in cerebrospinal fluid to Serum of pediatric patient with gram-negative bacterial infection at 18 mg/kg/day, iv administered every 8 hrs for 42 days by LS/MS/MS analysis; settings: human, csf
Method in brief: (§4)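 Percentages are the ratio of mean CSF concentration to mean serum concentration from paired samples. Blood was drawn immediately before and 30 min after the 20-min IV CMS infusion (every 8 h); CSF came from EVD systems concurrently. Both were measured by LC-MS-MS, for colistin directly and for CMS after acid hydrolysis. Pairs were repeated on two days.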

Serum [6] = assay: Drug level in pediatric patient serum with gram-negative bacterial infection before initiation of 16 mg/kg/day, iv administered every 8 hrs for 51 days by LS/MS/MS analysis; settings: human, in vivo
Method in brief: (§5)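 Trough sampling: blood was drawn immediately before the 20-min IV CMS infusion (every 8 h), and CSF was taken from EVD systems within 1 h before infusion. Samples were stored at −80°C and analysed by LC-MS-MS for colistin, and for CMS via acid hydrolysis with subtraction. CSF was diluted 1:1 with serum. Values are means of two days.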

[7] = Ratio of drug level in cerebrospinal fluid to Serum of pediatric patient with gram-negative bacterial infection before initiation of 16 mg/kg/day, iv administered every 8 hrs for 51 days by LS/MS/MS analysis; settings: human, csf; method in brief: as §4
Serum [8] = assay: Drug level in pediatric patient serum with gram-negative bacterial infection at 16 mg/kg/day, iv administered every 8 hrs for 51 days measured after 30 mins by LS/MS/MS analysis; settings: human, in vivo, 0.5 h; method in brief: as §3
[9] = Drug level in pediatric patient cerebrospinal fluid with gram-negative bacterial infection before initiation of 16 mg/kg/day, iv administered every 8 hrs for 51 days by LS/MS/MS analysis; settings: human, in vivo; method in brief: as §5
[10] = Ratio of drug level in cerebrospinal fluid to Serum of pediatric patient with gram-negative bacterial infection before initiation of 18 mg/kg/day, iv administered every 8 hrs for 42 days by LS/MS/MS analysis; settings: human, csf; method in brief: as §4
[11] = Ratio of drug level in cerebrospinal fluid to Serum of pediatric patient with gram-negative bacterial infection before initiation of 16 mg/kg/day, iv administered every 8 hrs for 93 days by LS/MS/MS analysis; settings: human, csf; method in brief: as §4
[12] = Ratio of drug level in cerebrospinal fluid to Serum of pediatric patient with gram-negative bacterial infection assessed as Colistin level at 18 mg/kg/day, iv administered every 8 hrs for 42 days by LS/MS/MS analysis; settings: human, csf; method in brief: as §4
Serum [13] = assay: Drug level in pediatric patient serum with gram-negative bacterial infection at 16 mg/kg/day, iv administered every 8 hrs for 93 days measured after 30 mins by LS/MS/MS analysis; settings: human, in vivo, 0.5 h; method in brief: as §3
Serum [14] = assay: Drug level in pediatric patient serum with gram-negative bacterial infection at 18 mg/kg/day, iv administered every 8 hrs for 42 days measured after 30 mins by LS/MS/MS analysis; settings: human, in vivo, 0.5 h; method in brief: as §3
Serum [15] = assay: Drug level in pediatric patient serum with gram-negative bacterial infection assessed as Colistin level at 10.4 mg/kg/day, iv administered every 8 hrs for 46 days measured after 30 mins by LS/MS/MS analysis; settings: human, in vivo, 0.5 h; method in brief: as §1
[16] = Drug level in pediatric patient cerebrospinal fluid with gram-negative bacterial infection assessed as Colistin level at 10.4 mg/kg/day, iv administered every 8 hrs for 46 days measured after 30 mins by LS/MS/MS analysis; settings: human, in vivo, 0.5 h; method in brief: as §2
[17] = Drug level in pediatric patient cerebrospinal fluid with gram-negative bacterial infection at 16 mg/kg/day, iv administered every 8 hrs for 93 days measured after 30 mins by LS/MS/MS analysis; settings: human, in vivo, 0.5 h
Method in brief: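 CMS was given by 20-min IV infusion in saline every 8 h, and CSF was taken from EVD systems after the end of infusion. The CSF–serum 1:1 mix was treated with 1 M H2SO4 for 15–20 min, then 1 M NaOH, then acetonitrile with 0.1% TFA. CMS was calculated as colistin after hydrolysis minus colistin before hydrolysis, by LC-MS-MS, with CMS controls of 0.25–18.5 μg/ml. Values are means of two days; course 1 was sampled once.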

[18] = Drug level in pediatric patient cerebrospinal fluid with gram-negative bacterial infection assessed as Colistin level at 4.8 mg/kg/day, iv administered every 8 hrs for 7 days measured after 30 mins by LS/MS/MS analysis; settings: human, in vivo, 0.5 h; method in brief: as §2
[19] = Ratio of drug level in cerebrospinal fluid to Serum of pediatric patient with gram-negative bacterial infection before initiation of 4.8 mg/kg/day, iv administered every 8 hrs for 7 days by LS/MS/MS analysis; settings: human, csf; method in brief: as §4
[20] = Drug level in pediatric patient cerebrospinal fluid with gram-negative bacterial infection before initiation of 10.4 mg/kg/day, iv administered every 8 hrs for 46 days by LS/MS/MS analysis; settings: human, in vivo; method in brief: as §5
Serum [21] = assay: Drug level in pediatric patient serum with gram-negative bacterial infection assessed as Colistin level at 18 mg/kg/day, iv administered every 8 hrs for 42 days measured after 30 mins by LS/MS/MS analysis; settings: human, in vivo, 0.5 h; method in brief: as §1
[22] = Ratio of drug level in cerebrospinal fluid to Serum of pediatric patient with gram-negative bacterial infection at 16 mg/kg/day, iv administered every 8 hrs for 93 days by LS/MS/MS analysis; settings: human, csf; method in brief: as §4
[23] = Ratio of drug level in cerebrospinal fluid to Serum of pediatric patient with gram-negative bacterial infection at 4.8 mg/kg/day, iv administered every 8 hrs for 7 days by LS/MS/MS analysis; settings: human, csf; method in brief: as §4

Drug uptake (Serum [1]): 0.29 µg/mL
Drug uptake [2]: 0.11 µg/mL
Drug uptake (Serum [3]): 2.86 µg/mL
Drug uptake (Serum [4]): 7.9 µg/mL
Ratio [5]: 0.4%
Drug uptake (Serum [6]): 0.93 µg/mL
Ratio [7]: 9.9%
Drug uptake (Serum [8]): 9.89 µg/mL
Drug uptake [9]: 0.09 µg/mL
Ratio [10]: 0.6%
Ratio [11]: 50.9%
Ratio [12]: 3.2%
Drug uptake (Serum [13]): 8.41 µg/mL
Drug uptake (Serum [14]): 7.98 µg/mL
Drug uptake (Serum [15]): 1.46 µg/mL
Drug uptake [16]: 0.05 µg/mL
Drug uptake [17]: 0.26 µg/mL
Drug uptake [18]: 0.06 µg/mL
Ratio [19]: 20.6%
Drug uptake [20]: 0.03 µg/mL
Drug uptake (Serum [21]): 2.2 µg/mL
Ratio [22]: 3.1%
Ratio [23]: 2%
Sequence: COLISTIN
